Data as given in ChEMBL document CHEMBL3272013, “Synthesis and biological evaluation of substituted 2,2'-oxybis(propionic acid) derivatives and related compounds” (1976).
“And” between values parts separate entries of the source, which are not always exact repeats. Equal entries are not always repeated.

Tests used:
Format in all cases: functional
Rattus norvegicus [1] = experiment: Hypolipidemic activity in albino Wistar Royal Hart rat assessed as change in plasma cholesterol level at 250 mg/kg, po for 6 days
How it was run: (§1)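 Male albino Wistar Royal Hart rats (160–180 g) were kept 7 days on drug-free ground Purina Lab Chow, then grouped six per group. Compound was given orally, once daily, for 3 or 6 days. Controls received no compound. Rats were anesthetized with sodium hexobarbital and bled from the carotid artery. Serum (1.0 ml) went into 9.0 ml 2-propanol with zeolite-copper hydroxide/Lloyd reagent, shaken 1 h. Cholesterol and triglyceride were autoanalyzed on the same sample. Change is given as % of control.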

Rattus norvegicus [2] = experiment: Hypolipidemic activity in albino Wistar Royal Hart rat assessed as change in plasma triglyceride level at 250 mg/kg, po for 6 days; how it was run: as §1
Rattus norvegicus [3] = experiment: Hypolipidemic activity in albino Wistar Royal Hart rat assessed as change in plasma cholesterol level at 120 mg/kg, po for 3 days; how it was run: as §1
Rattus norvegicus [4] = experiment: Hypolipidemic activity in albino Wistar Royal Hart rat assessed as change in plasma triglyceride level at 120 mg/kg, po for 3 days; how it was run: as §1
Rattus norvegicus [5] = experiment: Hypolipidemic activity in albino Wistar Royal Hart rat assessed as change in plasma cholesterol level at 250 mg/kg, po for 3 days; how it was run: as §1
Rattus norvegicus [6] = experiment: Hypolipidemic activity in albino Wistar Royal Hart rat assessed as change in plasma triglyceride level at 250 mg/kg, po for 3 days; how it was run: as §1
Rattus norvegicus [7] = experiment: Hypolipidemic activity in albino Wistar Royal Hart rat assessed as change in plasma cholesterol level at 60 mg/kg, po for 6 days; how it was run: as §1
Rattus norvegicus [8] = experiment: Hypolipidemic activity in albino Wistar Royal Hart rat assessed as change in plasma triglyceride level at 60 mg/kg, po for 3 days; how it was run: as §1
Rattus norvegicus [9] = experiment: Hypolipidemic activity in albino Wistar Royal Hart rat assessed as change in plasma cholesterol level at 300 mg/kg, po for 6 days; how it was run: as §1
Rattus norvegicus [10] = experiment: Hypolipidemic activity in albino Wistar Royal Hart rat assessed as change in plasma triglyceride level at 300 mg/kg, po for 6 days; how it was run: as §1
Rattus norvegicus [11] = experiment: Hypolipidemic activity in albino Wistar Royal Hart rat assessed as change in plasma cholesterol level at 30 mg/kg, po for 6 days; how it was run: as §1
Rattus norvegicus [12] = experiment: Hypolipidemic activity in albino Wistar Royal Hart rat assessed as change in plasma triglyceride level at 30 mg/kg, po for 6 days; how it was run: as §1
Rattus norvegicus [13] = experiment: Hypolipidemic activity in albino Wistar Royal Hart rat assessed as change in plasma triglyceride level at 60 mg/kg, po for 6 days; how it was run: as §1
Rattus norvegicus [14] = experiment: Hypolipidemic activity in albino Wistar Royal Hart rat assessed as change in plasma cholesterol level at 120 mg/kg, po for 6 days; how it was run: as §1
Rattus norvegicus [15] = experiment: Hypolipidemic activity in albino Wistar Royal Hart rat assessed as change in plasma cholesterol level at 60 mg/kg, po for 3 days; settings: in the assay text read “for 6 days” for “for 3 days”; how it was run: as §1
Rattus norvegicus [16] = experiment: Hypolipidemic activity in albino Wistar Royal Hart rat assessed as change in plasma triglyceride level at 120 mg/kg, po for 6 days; how it was run: as §1
[17] = in the assay text read “for 3 days” for “for 6 days”

CC1(C)OC(c2ccccc2)(c2ccc(Cl)cc2)C(=O)N(Cc2ccccc2)C1=O (centres undefined)
Activity (Rattus norvegicus [1]): -7%
Activity (Rattus norvegicus [2]): -4%

CC1(C)OC(c2ccccc2)(c2ccc(Cl)cc2)/C(=N\O)C1=O (centres undefined)
Activity (Rattus norvegicus [3]): -6%
Activity (Rattus norvegicus [4]): -29%

CC1(C)OC(c2ccccc2)(c2ccccc2)C(=O)N(c2ccccc2)C1=O
Activity (Rattus norvegicus [3]): -6%
Activity (Rattus norvegicus [4]): 8%

CN1CCC(O)(CCC2(O)CCN(C)CC2)CC1
Activity (Rattus norvegicus [3]): -4%
Activity (Rattus norvegicus [4]): 29%

CC1(C)CN(Cc2ccccc2)CC(c2ccccc2)(c2ccccc2)O1.Cl
Activity (Rattus norvegicus [3]): 0%
Activity (Rattus norvegicus [4]): -15%

CN1CCC(O)(/C=C\C(C)(C)O)CC1.Cl
Activity (Rattus norvegicus [3]): -4%
Activity (Rattus norvegicus [4]): -10%

CC1(C)C=CC(c2ccncc2)(c2ccc(Cl)cc2)O1 (centres undefined)
Activity (Rattus norvegicus [3]): 32%
Activity (Rattus norvegicus [4]): -65%

CC1(C)OC(C)(C)C(=O)N(Cc2ccccc2)C1=O
Activity (Rattus norvegicus [3]): 35%
Activity (Rattus norvegicus [4]): 51%

CN1CCC(O)(/C=C\C2(O)CCN(C)CC2)CC1
Activity (Rattus norvegicus [5]): -17%
Activity (Rattus norvegicus [6]): -28%

CC1(C)CN(Cc2ccc(Cl)cc2)CC(C)(C)O1
Activity (Rattus norvegicus [3]): -3%
Activity (Rattus norvegicus [4]): -10%

CC1(C)OC(C)(c2ccccc2)C2OC21 (centres undefined)
Activity (Rattus norvegicus [1]): -11%
Activity (Rattus norvegicus [2]): -6%

CC(=O)N1CCC(O)(CCC(C)(C)O)CC1
Activity (Rattus norvegicus [3]): -7%
Activity (Rattus norvegicus [4]): -22%

CC1(C)CN(Cc2ccc(Cl)cc2)CC(c2ccccc2)(c2ccccc2)O1
Activity (Rattus norvegicus [3]): 12%
Activity (Rattus norvegicus [4]): -45%

CC1(C)CN(Cc2ccccc2)CC(C)(C)O1
Activity (Rattus norvegicus [3]): -14%
Activity (Rattus norvegicus [4]): 9%

CN1CCC(O)(C#CC(C)(C)O)CC1
Activity (Rattus norvegicus [3]): 20%
Activity (Rattus norvegicus [4]): 86%

CC(C)(OC(C)(C)C(=O)O)C(=O)O
Activity (Rattus norvegicus [3]): 4%
Activity (Rattus norvegicus [4]): -32%

COC(=O)C(C)(C)OC1(C(=O)OC)CCCCC1
Activity (Rattus norvegicus [3]): -8%
Activity (Rattus norvegicus [4]): 8%

CC1(C)OC(c2ccccc2)(c2ccccc2)C(=O)N(Cc2ccc(Cl)cc2)C1=O
Activity (Rattus norvegicus [3]): -9%
Activity (Rattus norvegicus [4]): -16%

CC1(C)C=CC(c2ccccc2)(c2ccc(Cl)cc2)O1 (centres undefined)
Activity (Rattus norvegicus [7]; [17]): -11%
Activity (Rattus norvegicus [8]): -17%

OC1(CCC(O)(c2ccccc2)c2ccccc2)CCCCC1
Activity (Rattus norvegicus [3]): -5%
Activity (Rattus norvegicus [4]): 74%

CC1(C)OC(c2ccccc2)(c2ccccc2)/C(=N\O)C1=O
Activity (Rattus norvegicus [3]): -6%
Activity (Rattus norvegicus [4]): -19%

CC1(C)OC(c2ccccc2)(c2ccccc2)C(=O)N(Cc2ccccc2)C1=O
Activity (Rattus norvegicus [7]; [17]): -9%
Activity (Rattus norvegicus [8]): -7%

CC1(C)OC(C)(C)C(=O)N(Cc2ccc(Cl)cc2)C1=O
Activity (Rattus norvegicus [3]): -3%
Activity (Rattus norvegicus [4]): 50%

CC(=O)N1CCC(O)(/C=C\C(C)(C)O)CC1
Activity (Rattus norvegicus [3]): 21%
Activity (Rattus norvegicus [4]): 92%

CC(=O)N1CCC2(CC1)CCC(C)(C)O2
Activity (Rattus norvegicus [1]): -11%
Activity (Rattus norvegicus [2]): -39%

CCOC(=O)C(C)(C)Oc1ccc(Cl)cc1 [CLOFIBRATE]
Activity (Rattus norvegicus [9]): -34%
Activity (Rattus norvegicus [10]): -49%

CN1CCC(OC(=O)C(Oc2ccc(Cl)cc2)Oc2ccc(Cl)cc2)CC1 [LIFIBRATE]
Activity (Rattus norvegicus [11]): -30%
Activity (Rattus norvegicus [12]): -50%

COC(=O)C(C)(C)OC(C)(C(=O)OC)c1ccccc1 (centres undefined)
Activity (Rattus norvegicus [3]): 0%
Activity (Rattus norvegicus [4]): -3%

CC(C)(O)C#CC(C)(O)c1ccc(Cl)cc1 (centres undefined)
Activity (Rattus norvegicus [3]): 11%
Activity (Rattus norvegicus [4]): 6%

CN1CCC(O)(C#CC2(O)CCN(C)CC2)CC1
Activity (Rattus norvegicus [3]): 19%
Activity (Rattus norvegicus [4]): 43%

CC(OC1(C(=O)O)CCCCC1)(C(=O)O)c1ccccc1 (centres undefined)
Activity (Rattus norvegicus [3]): 28%
Activity (Rattus norvegicus [4]): -2%

COC(=O)C(C)(C)OC(C)(C(=O)OC)c1ccc(Cl)cc1 (centres undefined)
Activity (Rattus norvegicus [3]): 29%
Activity (Rattus norvegicus [4]): 9%

CC1(C)C=CC(C)(c2ccccc2)O1 (centres undefined)
Activity (Rattus norvegicus [3]): -7%
Activity (Rattus norvegicus [4]): 27%

CC(C)(CNCc1ccc(Cl)cc1)OC(C)(C)CNCc1ccc(Cl)cc1.Cl
Activity (Rattus norvegicus [13]): -9%
Activity (Rattus norvegicus [1]): -7%
Activity (Rattus norvegicus [14]): -15%
Activity (Rattus norvegicus [15]): -25%
Activity (Rattus norvegicus [2]): -77%
Activity (Rattus norvegicus [16]): -64%

CC1(C)OC(c2ccncc2)(c2ccc(Cl)cc2)C2OC21 (centres undefined)
Activity (Rattus norvegicus [7]; 60 mg/kg): -8% and -6%

CC(C)(OC(C(=O)O)(c1ccccc1)c1ccc(Cl)cc1)C(=O)O (centres undefined)
Activity (Rattus norvegicus [3]): 6%
Activity (Rattus norvegicus [4]): 33%

CC(C)(O)C#CC(O)(c1ccccc1)c1ccc(Cl)cc1 (centres undefined)
Activity (Rattus norvegicus [3]): 48%
Activity (Rattus norvegicus [4]): 3%

CC(C)(O)C#CC(O)(c1ccncc1)c1ccc(Cl)cc1 (centres undefined)
Activity (Rattus norvegicus [3]): 30%
Activity (Rattus norvegicus [4]): 34%

O=C(c1ccccc1)N1CCC(O)(/C=C\C2(O)CCN(C(=O)c3ccccc3)CC2)CC1
Activity (Rattus norvegicus [3]): -3%
Activity (Rattus norvegicus [4]): 27%

CC1(C)OC(c2ccccc2)(c2ccc(Cl)cc2)C2OC21 (centres undefined)
Activity (Rattus norvegicus [3]; 120 mg/kg): -11% and -12%

CC(C)(OC(C(=O)O)(c1ccccc1)c1ccccc1)C(=O)O
Activity (Rattus norvegicus [3]): -11%
Activity (Rattus norvegicus [4]): 8%
